Screens as filed in PubChem.
This is a sample that favours compounds with a hit; in the whole collection about 1.8% have one here.
ATG4B inh – ATG4B protease inhibitors, primary screen, biochemical, fluorescence, uHTS; Cysteine protease ATG4B (Homo sapiens), Q9Y4P1; ATG4B cleavage of LC3-PLA2, NBD-HPC fluorescence, 1 h; inhibition, % at 8.33 µM; 0.51% of 340,000 active; in the data active means inhibition above about 40%
LANA-H2A inh – blockers of LANA interaction with H2A/H2B – biochemical, FP readout, HTS, primary screen; 0.6% of 320,000 active; Protein LANA1 (Human herpesvirus 8 type P (isolate GK18)), Q9QR71; cell-free LANA-H2A/H2B peptide, fluorescence polarization; AID 2629, 2010; inhibition, % (concentration not given with the values); in the data active means inhibition mostly above about 10%, no sharp cut-off; inactive means mostly below about 6.7%
Target sequence (Q9QR71 whole entry, looked up): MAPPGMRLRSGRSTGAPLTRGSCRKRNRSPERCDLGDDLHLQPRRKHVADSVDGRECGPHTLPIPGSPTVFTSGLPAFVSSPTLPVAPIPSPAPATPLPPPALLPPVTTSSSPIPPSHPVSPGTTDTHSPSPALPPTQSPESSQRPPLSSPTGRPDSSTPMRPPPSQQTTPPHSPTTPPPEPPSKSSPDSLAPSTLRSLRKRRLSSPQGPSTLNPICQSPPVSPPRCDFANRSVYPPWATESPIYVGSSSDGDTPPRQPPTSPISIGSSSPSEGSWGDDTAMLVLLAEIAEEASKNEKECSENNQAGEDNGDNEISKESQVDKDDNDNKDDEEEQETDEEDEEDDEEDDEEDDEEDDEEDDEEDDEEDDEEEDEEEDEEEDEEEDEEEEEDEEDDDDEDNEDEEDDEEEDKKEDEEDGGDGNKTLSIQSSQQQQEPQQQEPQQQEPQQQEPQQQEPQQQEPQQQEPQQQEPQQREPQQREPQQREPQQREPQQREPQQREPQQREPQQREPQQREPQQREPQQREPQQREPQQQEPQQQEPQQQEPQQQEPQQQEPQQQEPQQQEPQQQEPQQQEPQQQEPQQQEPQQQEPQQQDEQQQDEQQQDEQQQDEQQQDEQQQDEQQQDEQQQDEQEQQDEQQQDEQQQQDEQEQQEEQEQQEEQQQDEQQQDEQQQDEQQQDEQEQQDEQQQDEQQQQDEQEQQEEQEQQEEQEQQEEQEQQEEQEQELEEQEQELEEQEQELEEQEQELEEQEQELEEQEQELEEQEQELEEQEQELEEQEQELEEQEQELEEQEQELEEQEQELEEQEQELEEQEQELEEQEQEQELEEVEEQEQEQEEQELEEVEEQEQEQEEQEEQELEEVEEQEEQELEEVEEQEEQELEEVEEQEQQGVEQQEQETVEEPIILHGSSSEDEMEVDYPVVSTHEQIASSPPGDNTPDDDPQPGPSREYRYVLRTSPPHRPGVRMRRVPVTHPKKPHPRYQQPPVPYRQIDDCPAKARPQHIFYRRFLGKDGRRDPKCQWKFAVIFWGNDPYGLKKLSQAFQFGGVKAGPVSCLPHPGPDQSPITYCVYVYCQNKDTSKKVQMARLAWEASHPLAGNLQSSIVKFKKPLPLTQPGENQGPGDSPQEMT
AI-2 QS modul – Vibrio harveyi AI-2 quorum sensing modulators, primary screen, JMH597 strain, luminescence/OD600 ratio; Vibrio harveyi JMH597 AI-2 luminescence/OD600 ratio, 9 h; stronger effect = lower value; strain lacks LuxN and CqsS sensors; 0 = neutral-control median; activity change, % at 7.5 µM; 0.4% of 300,000 active; AID 2094, 2009; in the data active means activity change below about -75%, passing the limit was not always enough; inconclusive means no clear call, values can overlap the other calls;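 further: luminescence divided by OD600 gain over 9 h not by final OD600 alone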
HDAC3 inhib – HDAC3 deacetylase inhibitors, primary screen, biochemical, fluorescence, cell-free homogeneous. Histone deacetylase 3 (Homo sapiens), O15379. 0.15% of 320,000 active. recombinant HDAC3, fluorogenic peptide/trypsin coupled. inhibition, % at 8.3 µM; in the data active means inhibition above about 26%, passing the limit was not always enough; inconclusive means no clear call, values can overlap the other calls
HKDC1 inh – HKDC1 hexokinase inhibitors, primary screen, biochemical, fluorescence, uHTS; 0.16% of 340,000 active; Q2TB90; AID 493160, 2011; inhibition, % at 20 µM; recombinant HKDC1, G6PDH/diaphorase resazurin coupled fluorescence;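 active means inhibition above about 35% when tested at 20 µM, limit read from the data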
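Incubation: 90 min at room temperature in dark / Material: recombinant HKDC1 (HK5) hexokinase enzyme, produced in-house / Quantity: enzyme 5 µg/mL final / Compound: one dose of 20 µM, 1% DMSO / Reagent: glucose and ATP substrates / Buffer or medium: Tris pH 8.0 buffer with MgCl2, Tween-20, BSA, BME / Technique: resorufin fluorescence at 613 nm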
A1 inh – caspase 3/7 activation in MEF A1-2A-BIM cells, primary screen, A1 inhibitor project, cell-based, luminescence, HTS | caspase activation, % (test concentration not listed) | 0.066% of 330,000 active | AID 2462, 2010 | Caspase-Glo 3/7 luminescence, 3 h; percent of clofoctol response, vehicle zero;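 active means over half of replicate activation scores above 10%, or exactly half above 10 with the replicate mean above 10; inconclusive means replicate mean below 10 yet half the replicates above 10; inactive means over half of replicates below 10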
Hits are given with their value; 0 = inactive; ? = inconclusive; - = no result shown; + = active, no number; ! = not confirmed by another sample.

SMILES	ATG4B inh	LANA-H2A inh	AI-2 QS modul	HDAC3 inhib	HKDC1 inh	A1 inh
Cc1ccc(N2C(=O)CC(=O)NC2=O)cc1Cl	0	0	0	0	0	0
Nc1ccc2nonc2c1[N+](=O)[O-]	0	29	0	0	0	0
CC(C)C[C@H](NP(=O)(O)O[C@@H]1O[C@@H](C)[C@H](O)[C@@H](O)[C@H]1O)C(=O)N[C@@H](Cc1c[nH]c2ccccc12)C(=O)O	0	0	-	0	0	0
COC(=O)C1=C(C(=O)OC)C2OC1c1cc3ccccc3cc12	0	-	-	-	0	-
N#CSCC(=O)N1c2ccccc2CCc2ccccc21	0	0	-76	0	0	0
CC(=O)c1ccc2c(c1)OCO2	0	0	0	0	0	0
CC(=O)O[C@@H]1/C=C/[C@](C)(O)C[C@@H](C)C/C=C/[C@H]2[C@@H]3O[C@]3(C)[C@@H](C)[C@H]3[C@H](Cc4ccccc4)NC(=O)[C@@]312	0	0	0	0	0	6.4
CCCOc1ccc(C(C)=O)cc1Cc1c(O)[nH]c(=S)[nH]c1=O	0	16	0	0	0	0
O=C1NC(=S)NC(=O)C1=Cc1ccc(Br)s1	0	0	-87	0	0	0
CN1C(=O)/C(=C\c2ccc(Br)s2)C(=O)NC1=S	0	0	?	0	0	0
O=P(NC1CCCCC1)(Oc1ccccc1)Oc1ccccc1	0	-	-	-	0	-
Cn1ncnc2c(=O)n(C)c(=O)nc1-2	86	0	-81	0	69	0
CN1C(=O)C(C)(C2=CCCCC2)C(=O)NC1=S (stereo unspecified)	0	-	-	-	0	-
Cc1ccccc1N	0	0	-	0	0	0
Cc1ccc(N)c(C)c1	0	37	-	0	0	0
CCOC(=O)C1SC2(C(F)(F)F)CC1(O)c1c(C)cc(C)nc1O2 (stereo unspecified)	0	0	0	44	0	0
O=C(CCN1CCCCC1)Nc1ccc(Br)cc1C(=O)c1ccccc1	0	19	0	0	0	0
CCN(CC)C(=O)c1ccc(NC(=O)c2ccc(-c3nn(C)c(=O)c4ccccc34)cc2)cc1	0	0	0	0	0	0
O=c1[nH]cnc2nc(-c3ccc(N(CCCl)CCCl)cc3)[nH]c12	0	-	-	-	0	-
CNCC(=O)c1ccccc1	0	0	0	0	0	0
CCC/C=N/O	0	32	-	0	0	0
CCCNC(=O)N1[C@H]2CC[C@@H]1C(C(=O)OC)=C(c1ccc(-c3ccccc3)c(F)c1)C2	0	0	-	0	0	0
COc1ccc(OC)c(CNCCc2ccc(OC)c(OC)c2)c1	0	0	0	0	0	0
Cc1cc(OCCCC(=O)NCc2cccs2)ccc1Cl	0	23	0	0	0	0
C[N+]1(C)[C@@H]2CC[C@H]1CC(OC(=O)C(CO)c1ccccc1)C2 (stereo partly specified)	0	37!	0	0	0	0
SMILES	ATG4B inh	LANA-H2A inh	AI-2 QS modul	HDAC3 inhib	HKDC1 inh	A1 inh
COc1ccc(-n2c(O)c(/C=C3\C=Nc4ccc(Br)cc43)c(=O)[nH]c2=O)cc1	0	13	0	0	0	0
Fc1ccc(C(OCCN2CCCC2)c2ccc(Br)cc2)cc1 (stereo unspecified)	0	13	0	0	0	0
CCOC(=O)Cc1csc(NC(=O)c2c(O)c3ccccc3n(CCC(C)C)c2=O)n1	0	15	0	0	0	0
CN(C)[C@@H]1C(=O)C(C(N)=O)=C(O)[C@@]2(O)C(=O)C3=C(O)c4c(O)cccc4[C@@](C)(O)C3[C@H](O)C12 (stereo partly specified)	0	0	-82	0	0	0
COP(=S)(OC)SCN1C(=O)c2ccccc2C1=O	0	23	0	-	0	-
CCCCN1C(=O)/C(=C/C=C/c2ccco2)C(=O)NC1=S	44	-	0	-	0	-
COc1ccc(-n2c(O)c(/C=C3\C=Nc4ccc(Br)cc43)c(=O)[nH]c2=O)c(OC)c1	0	0	0	0	0	0
Cc1cc(C(=O)OCC(=O)Nc2ccccc2F)c(C)n1C1CC1	0	-	-	-	0	-
Cc1cc(C(=O)OCC(=O)Nc2ccc(F)cc2F)c(C)n1C1CC1	0	146	-	0	0	0
COc1ccc2c(c1)c(C(=O)C(C)N1CCCCC1)c(C)n2C (stereo unspecified)	0	0	0	0	0	0
CNC(=O)Oc1cc2c(cc1C(C)(C)C)CCC2	0	-	-	-	0	-
COc1ccc(C[C@H]2NC[C@H](O)[C@H]2OC(C)=O)cc1	0	0	0	0	0	7.5
Nc1c(Br)cc([N+](=O)[O-])cc1[N+](=O)[O-]	0	26	-	0	0	0
CNC(=O)CSP(=S)(OC)OC	0	-	-	-	0	-
Cc1cc(C)c(C(=O)N2CCC3(CC2)OCCO3)c(C)c1	0	28	0	0	0	0
CC(C)Oc1cccc(NC(=O)c2cccn(Cc3ccc4c(c3)OC(F)(F)O4)c2=O)c1	0	0	0	34	0	0
C[C@H]1CCC/C=C/[C@@H]2C[C@H](O)C[C@H]2[C@@H](O)/C=C/C(=O)O1	0	-	-	-	0	-
CC[C@@H]1C=CC=CC[C@H](C)[C@@H](O)[C@@H](C)C(=O)[C@H](C)[C@@H](O)[C@H](C)C(=O)[C@H](C)[C@@H](O)[C@H](C)C=CC(=O)O[C@H]2[C@@H](C)[C@@H](CC1)O[C@@]1(CC[C@@H](C)[C@@H](C[C@H](C)O)O1)[C@@H]2C	-	0	0	50	-	0
Nc1ccc2ccc3cccc[n+]3c2c1	0	36	0	0	0	0
O=C1NC(=O)N(Cc2ccc(F)cc2)C(=O)/C1=C\C=C\c1ccco1	0	0	0	0	0	0
CC(=O)O[C@@H]1/C=C/[C@](C)(O)C[C@@H](C)C/C=C/[C@H]2[C@H](O)[C@@](C)(O)[C@@H](C)[C@H]3[C@H](Cc4ccccc4)NC(=O)[C@@]312	0	0	0	0	0	0
COC(=O)C1=C(c2cc3ccccc3o2)C[C@@H]2CC[C@H]1N2C(=O)NCc1cccc2ccccc12	0	0	0	0	0	0
CC(=O)CCC(C)=O	0	+	-	0	0	0
O=C(Nc1cccc(C(F)(F)F)c1)c1cccn(Cc2ccc3c(c2)OC(F)(F)O3)c1=O	0	0	0	0	0	0
CC(CCN1CC1)=NNC(=O)Nc1cccc2ccccc12	0	-	-	-	0	-
C/C=C/c1ccc2c(c1)OCO2	0	11	-	0	0	0
